In ChEMBL document CHEMBL1137243, “Design, synthesis, and antifungal activities in vitro of novel tetrahydroisoquinoline compounds based on the structure of lanosterol 14alpha-demethylase (CYP51) of fungi” (2006):
≈ marks a conversion by molar mass, not a printed value.

Experiments:
Assay type in all cases: functional
[1] = system: Microsporum canis; experiment: Antifungal activity against Microsporum canis after 7 days; settings: 168 h
How it was run: (§1)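 Dermatophytes were tested by NCCLS-based broth serial dilution in 96-well plates. Medium: RPMI 1640 with 0.165 M MOPS. Isolates were from ATCC or clinical sources. Compounds in DMSO were serially diluted in medium. Incubation was at 28 °C with the read at 7 days. MIC is the lowest concentration giving ≥80% turbidity reduction relative to the growth control.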

[2] = system: Candida parapsilosis; experiment: Antifungal activity against Candida parapsilosis after 24 hrs; settings: Lodderomyces parapsilosis
How it was run: (§2)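 Broth serial-dilution MIC in 96-well plates per NCCLS recommendations. Medium: RPMI 1640 buffered with 0.165 M MOPS. Strains were from ATCC or clinical isolates. Compounds were dissolved in DMSO and serially diluted in growth medium. Yeasts were incubated at 35 °C, read at 24 h for Candida and 72 h for C. neoformans. MIC is the lowest concentration giving ≥80% growth inhibition versus control (turbidity).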

[3] = system: Aspergillus fumigatus; experiment: Antifungal activity against Aspergillus fumigatus after 7 days; settings: 168 h
How it was run: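 Filamentous-fungus MIC was determined by serial dilution in 96-well plates per NCCLS, using RPMI 1640 buffered with 0.165 M MOPS. Strains were ATCC or clinical isolates. Compounds in DMSO were diluted in growth medium. Growth was read at 7 days. MIC is the lowest concentration producing ≥80% inhibition of turbidity compared with control.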

[4] = system: Candida albicans; experiment: Antifungal activity against Candida albicans after 24 hrs; how it was run: as §2
[5] = system: Cryptococcus neoformans; experiment: Antifungal activity against Cryptococcus neoformans after 72 hrs; how it was run: as §2
[6] = system: Trichophyton rubrum; experiment: Antifungal activity against Trichophyton rubrum after 7 days; settings: 168 h; how it was run: as §1

Structure (SMILES)	MIC80 [1] [µg/mL]	MIC80 [2] [µg/mL]	MIC80 [3] [µg/mL]	MIC80 [4] [µg/mL]	MIC80 [5] [µg/mL]	MIC80 [6] [µg/mL]
CCCCCCCCCCN1CCc2cc(O)c(O)cc2C1	12.5 (≈ 40.9 µM)	12.5 (≈ 40.9 µM)	50 (≈ 164 µM)	100 (≈ 327 µM)	3.12 (≈ 10.2 µM)	3.12 (≈ 10.2 µM)
CCCCCCCCCCCCN1CCc2cc(O)c(O)cc2C1	12.5 (≈ 37.5 µM)	50 (≈ 150 µM)	50 (≈ 150 µM)	50 (≈ 150 µM)	6.25 (≈ 18.7 µM)	12.5 (≈ 37.5 µM)
CCCCCCCCCCCCCCCCN1CCc2cc(O)c(O)cc2C1	> 200	100 (≈ 257 µM)	200 (≈ 513 µM)	> 200	100 (≈ 257 µM)	200 (≈ 513 µM)
CCCCCCCCN1CCc2cc(O)c(O)cc2C1	50 (≈ 180 µM)	100 (≈ 360 µM)	> 200	> 200	100 (≈ 360 µM)	50 (≈ 180 µM)
CCCCCCN1CCc2cc(O)c(O)cc2C1	> 200	100 (≈ 401 µM)	> 200	> 200	100 (≈ 401 µM)	> 200
CCCCCN1CCc2cc(O)c(O)cc2C1	> 200	100 (≈ 425 µM)	> 200	> 200	100 (≈ 425 µM)	> 200
CCCCCCCN1CCc2cc(O)c(O)cc2C1	> 200	100 (≈ 380 µM)	> 200	> 200	100 (≈ 380 µM)	> 200
CCCCCCCCCCCCCCN1CCc2cc(O)c(O)cc2C1	12.5 (≈ 34.6 µM)	50 (≈ 138 µM)	> 200	50 (≈ 138 µM)	6.25 (≈ 17.3 µM)	25 (≈ 69.1 µM)
CCCCCCCCCN1CCc2cc(O)c(O)cc2C1	50 (≈ 172 µM)	25 (≈ 85.8 µM)	200 (≈ 686 µM)	200 (≈ 686 µM)	25 (≈ 85.8 µM)	12.5 (≈ 42.9 µM)
OC(Cn1cncn1)(Cn1cncn1)c1ccc(F)cc1F [FLUCONAZOLE]	100 (≈ 327 µM)	50 (≈ 163 µM)	> 200	1.56 (≈ 5.1 µM)	6.25 (≈ 20.4 µM)	25 (≈ 81.6 µM)
